This note sets out measurements from ChEMBL document CHEMBL1149056, “Bioactive annonaceous acetogenins from the bark of Xylopia aromatica” (J Nat Prod, 1994).

One may read the LC50 as the concentration lethal to half of the exposed cells or organisms. A lower LC50 goes with a more lethal substance.

In brackets after ≈: the same amount, converted by molar mass.

The nature of data set [1]: Toxicity against brine shrimp larvae. It counts as organism-based. Conditions: artemia, in vivo.
For the next data set, the system named is MCF7. In words: Cytotoxicity against human MCF7 cells after 7 days. Type of data set: functional. Conditions: for EC50: Homo sapiens, MCF7, 168 h, read-out: ED50 (the source's name). The gist of the method: (§1)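 Human solid tumor cell lines A-549 (lung carcinoma), MCF-7 (breast carcinoma) and HT-29 (colon adenocarcinoma) tested in seven-day cytotoxicity assays run at a cancer center cell culture laboratory, with adriamycin as positive control.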

The subject of the next data set is HT-29. The data set can be described thus: Cytotoxicity against human HT-29 cells after 7 days. Type of data set: functional. Conditions: for EC50: Homo sapiens, HT-29, 168 h, read-out: ED50 (the source's name). The gist of the method: as §1
Another data set relates to A549. The data set can be described thus: Cytotoxicity against human A549 cells after 7 days. Type of data set: functional. The conditions noted are these: for EC50: Homo sapiens, A549, 168 h, read-out: ED50 (the source's name). An outline of the steps: as §1

Regarding `CCCCCCCCCCCCCC[C@@H](O)[C@H]1CC[C@H]([C@H](O)CCCCCCC(O)CCC[C@@H](O)CC2=C[C@H](C)OC2=O)O1` (some centres undefined) [XYLOPIACIN], in data set [1], the median lethal concentration (LC50) worked out at 0.49 µg/mL (≈ 0.784 µM). Also, the ED50 in the data set on MCF7 stood at 1.39 ×10⁻⁷ ug/ml; with A549, 1.36 ×10⁻⁶ ug/ml. Further, the EC50 in the data set with HT-29 was 0.111 µg/mL (≈ 0.178 µM).

With `CCCCCCCCCCCC[C@@H](O)[C@H]1CC[C@H]([C@H](O)CCCC[C@H](O)CCCCC[C@@H](O)CC2=CC(C)OC2=O)O1` (some centres undefined) [ANNONACIN], the LC50 in data set [1] was 0.23 µg/mL (≈ 0.385 µM). In the data set with MCF7, the EC50 turned out to be 0.0024 µg/mL (≈ 0.00402 µM). The ED50 in the data set with HT-29 and in the data set with A549 was under 1 ×10⁻⁷ ug/ml each time.

As to `CCCCCCCCCCCCCCC(O)C(O)CC[C@H](O)[C@H]1CC[C@H](CCCCC[C@@H](O)CC2=C[C@H](C)OC2=O)O1` (some centres undefined) [GIGANTETRONENIN], the EC50 with MCF7 turned out to be 0.603 µg/mL (≈ 1.01 µM); in the data set on HT-29, 0.0537 µg/mL (≈ 0.09 µM); in the data set on A549 it was 0.0047 µg/mL (≈ 0.00787 µM).

In the case of `CCCCCCCCCCCC[C@H](O)[C@@H]1CC[C@@H]([C@@H](O)CCCCCCC(O)CCCCC[C@@H](O)CC2=C[C@H](C)OC2=O)O1` (some centres undefined) [ANNOMONTACIN], the figures for the EC50 in the data set on MCF7, in the data set with HT-29 and in the data set with A549 were 0.165 µg/mL (≈ 0.264 µM), 0.00258 µg/mL (≈ 0.00413 µM) and 0.00772 µg/mL (≈ 0.0124 µM), respectively.

Molecule `CCCCCCCCCCCC[C@@H](O)[C@H]1CC[C@H]([C@H](O)CCCCCCC(O)CCC[C@@H](O)CC2=C[C@H](C)OC2=O)O1` (some centres undefined) [XYLOPIANIN] had an LC50 in data set [1] of 0.33 µg/mL (≈ 0.553 µM). Also, the EC50 in the data set with MCF7 came to 18.5 µg/mL (≈ 30.9 µM); with HT-29 it was 6.63 µg/mL (≈ 11.1 µM); in the data set with A549 it was 0.0426 µg/mL (≈ 0.0714 µM).

As to `COc1cccc2c1C(=O)c1c(O)c3c(c(O)c1C2=O)C[C@@](O)(C(=O)CO)C[C@@H]3O[C@H]1C[C@H](N)[C@H](O)[C@H](C)O1` [DOXORUBICIN], the EC50 in the data set on MCF7 stood at 0.0228 µg/mL (≈ 0.0419 µM); in the data set with HT-29, 0.00279 µg/mL (≈ 0.00513 µM); with A549, 0.0011 µg/mL (≈ 0.00202 µM).

`CCCCCCCCCCCCCC[C@@H](O)[C@H](O)CC[C@H](O)[C@@H]1CC[C@@H](CCCCC[C@@H](O)CC2=C[C@H](C)OC2=O)O1` [GIGANTETROCIN A]: in data set [1], the LC50 worked out at 1.4 µg/mL (≈ 2.35 µM). The EC50 in the data set on MCF7 worked out at 0.63 µg/mL (≈ 1.06 µM); with A549 it was 0.25 µg/mL (≈ 0.419 µM). The ED50 in the data set on HT-29 worked out at 4.1 ×10⁻⁵ ug/ml.

In turn, `CCCCCCCCCCCCCC[C@@H](O)[C@H]1CC[C@H]([C@H](O)CCCCC(O)CCCCC[C@@H](O)CC2=C[C@H](C)OC2=O)O1` (some centres undefined) [XYLOMATICIN] gave an LC50 in data set [1] of 0.11 µg/mL (≈ 0.176 µM). The ED50 in the data set with MCF7 was found to be 1.47 ×10⁻⁶ ug/ml; in the data set on A549, 1.54 ×10⁻⁴ ug/ml. In addition, in the data set with HT-29, the EC50 came out at 0.304 µg/mL (≈ 0.486 µM).
